Results from ChEMBL document CHEMBL3351896, “Small Molecule that Reverses Dexamethasone Resistance in T-cell Acute Lymphoblastic Leukemia (T-ALL)” (ACS Med Chem Lett, 2014).
Calls of active or inactive are those of the source. The calls are words filed in the database; no cut-off is given here.

Columns and labels:
Type in all cases: functional, cell-based
CUTLL1 [1] = assay: Effect on BTG1 gene expression in human CUTLL1 cells in absence of 1 uM dexamethasone at 30 uM after 24 hrs by microarray method
Summary of the method: (§1)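 CUTLL1 T-ALL cells exposed 24 h to vehicle (DMSO), dexamethasone alone (1 μM), test agent alone (30 μM), or dexamethasone (1 μM) plus test agent (30 μM), in triplicate. Expression profiled by microarray. Leading-edge genes from GSEA were compared between the dexamethasone-plus-agent and dexamethasone-alone groups, using glucocorticoid-regulated gene sets from ALL patients on glucocorticoid therapy.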

CUTLL1 [2] = assay: Increase in GR expression in human CUTLL1 cells at < 25 uM after 24 hrs by Western blotting method
CUTLL1 [3] = assay: Effect on ALYREF gene expression in human CUTLL1 cells in absence of 1 uM dexamethasone at 30 uM after 24 hrs by microarray method; summary of the method: as §1
CUTLL1 [4] = assay: Effect on TK1 gene expression in human CUTLL1 cells in presence of 1 uM dexamethasone at 30 uM after 24 hrs by microarray method
Summary of the method: (§2)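 Human CUTLL1 T-ALL cells exposed for 24 h to vehicle (DMSO), dexamethasone alone (1 μM), test compound alone (30 μM), or dexamethasone 1 μM plus compound 30 μM, each in triplicate. Expression profiled by microarray. Glucocorticoid-regulated gene sets from ALL patients on glucocorticoid therapy scored by GSEA. Leading-edge genes compared between the combination and dexamethasone alone.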

CUTLL1 [5] = assay: Effect on RAD51AP1 gene expression in human CUTLL1 cells in absence of 1 uM dexamethasone at 30 uM after 24 hrs by microarray method; summary of the method: as §2
CUTLL1 [6] = assay: Effect on NXT1 gene expression in human CUTLL1 cells in presence of 1 uM dexamethasone at 30 uM after 24 hrs by microarray method; summary of the method: as §1
CUTLL1 [7] = assay: Effect on CDC45 gene expression in human CUTLL1 cells in absence of 1 uM dexamethasone at 30 uM after 24 hrs by microarray method; summary of the method: as §1
CUTLL1 [8] = assay: Effect on MCM4 gene expression in human CUTLL1 cells in presence of 1 uM dexamethasone at 30 uM after 24 hrs by microarray method; summary of the method: as §1
CUTLL1 [9] = assay: Effect on ALYREF gene expression in human CUTLL1 cells in presence of 1 uM dexamethasone at 30 uM after 24 hrs by microarray method; summary of the method: as §1
CUTLL1 [10] = assay: Effect on DSCC1 gene expression in human CUTLL1 cells in presence of 1 uM dexamethasone at 30 uM after 24 hrs by microarray method; summary of the method: as §1
CUTLL1 [11] = assay: Effect on BRCA1 gene expression in human CUTLL1 cells in absence of 1 uM dexamethasone at 30 uM after 24 hrs by microarray method; summary of the method: as §1
CUTLL1 [12] = assay: Effect on MCM10 gene expression in human CUTLL1 cells in absence of 1 uM dexamethasone at 30 uM after 24 hrs by microarray method; summary of the method: as §1
CUTLL1 [13] = assay: Growth inhibition of human CUTLL1 cells at 50 uM in presence of camptothecin after 48 hrs by alamar blue assay
CUTLL1 [14] = assay: Effect on RUVBL1 gene expression in human CUTLL1 cells in presence of 1 uM dexamethasone at 30 uM after 24 hrs by microarray method; summary of the method: as §2
CUTLL1 [15] = assay: Effect on GINS2 gene expression in human CUTLL1 cells in presence of 1 uM dexamethasone at 30 uM after 24 hrs by microarray method; summary of the method: as §1
CUTLL1 [16] = assay: Effect on POLE2 gene expression in human CUTLL1 cells in absence of 1 uM dexamethasone at 30 uM after 24 hrs by microarray method; summary of the method: as §2
CUTLL1 [17] = assay: Effect on HELLS gene expression in human CUTLL1 cells in presence of 1 uM dexamethasone at 30 uM after 24 hrs by microarray method; summary of the method: as §1
CUTLL1 [18] = assay: Increase in GR expression in human CUTLL1 cells at 25 to 50 uM in presence of 1 uM dexamethasone and 1 uM […] and glucocorticoid receptor antagonist RU486 after 24 hrs by Western blotting method
Summary of the method: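 CUTLL1 cells exposed to compound (25 or 50 μM) alone, with 1 μM dexamethasone, or with dexamethasone plus 1 μM RU486, for 6 or 24 h. GR measured as protein by Western blot and as transcript by RT-qPCR.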

CUTLL1 [19] = assay: Effect on CHAF1A gene expression in human CUTLL1 cells in absence of 1 uM dexamethasone at 30 uM after 24 hrs by microarray method; summary of the method: as §1

**Q.** What does the source list for `Nc1ncc(-c2ccncc2)c(C2CC2)n1`?
**A.** Activity (CUTLL1 [1]): inactive; Activity (CUTLL1 [2]): inactive; Activity (CUTLL1 [3]): inactive; Activity (CUTLL1 [4]): Active; Activity (CUTLL1 [5]): inactive; Activity (CUTLL1 [6]): Active; Activity (CUTLL1 [7]): inactive; Activity (CUTLL1 [8]): Active; Activity (CUTLL1 [9]): Active; Activity (CUTLL1 [10]): Active; Activity (CUTLL1 [11]): inactive; Activity (CUTLL1 [12]): inactive; growth inhibition (GI) (CUTLL1 [13]): inactive; Activity (CUTLL1 [14]): Active; Activity (CUTLL1 [15]): Active; Activity (CUTLL1 [16]): inactive; Activity (CUTLL1 [17]): Active; Activity (CUTLL1 [18]): inactive; Activity (CUTLL1 [19]): inactive
